# Assay results: ChEMBL document CHEMBL1144185, “Synthesis and SAR study of N-(4-hydroxy-3-(2-hydroxynaphthalene-1-yl)phenyl)-arylsulfonamides: heat shock protein 90 (Hsp90) inhibitors with submicromolar activity in an in vitro assay” (Bioorg Med Chem Lett, 2008)
# The source made the active and inactive calls. No cut-off for these calls is given here.
# System: SK-BR-3
# Assay: cells
# Settings: Homo sapiens, SK-BR-3, 72 h
row,IC50 [µM],Compound
1,6,O=S(=O)(Nc1ccc(O)c(-c2c(O)ccc3ccccc23)c1)c1cc(Cl)ccc1Cl
2,> 50,O=S(=O)(Nc1ccc(O)c(-c2c(O)ccc3ccccc23)c1)c1ccc(O)cc1O
3,4.4,O=S(=O)(Nc1ccc(O)c(-c2c(O)ccc3c2OCO3)c1)c1cc(Cl)ccc1Cl
4,6,COc1ccc(O)c(O)c1-c1cc(NS(=O)(=O)c2cc(Cl)ccc2Cl)ccc1N

# Molecular target: T1, Heat shock protein HSP90 (Homo sapiens, UniProt P07900+P08238)
# Assay: Inhibition of Hsp90 in human SKBR3 cells assessed as interaction with Cy3b-conjugated geldanamycin upto 50 uM by FP assay
# Format: cell-based
# Settings: SK-BR-3
# Procedure, shortened: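 Fluorescence polarization binding assay measuring displacement of fluorescently labeled geldanamycin from the Hsp90 ATP-binding site. Compounds were tested up to a maximum of 50 µM.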
row,Compound,Activity
1,Cc1ccc(S(=O)(=O)Nc2ccc(O)c(-c3ccccc3O)c2)cc1,inactive
2,O=C(O)c1ccc(S(=O)(=O)Nc2ccccc2-c2c(O)ccc3c2OCO3)cc1,inactive
3,Cc1ccc(S(=O)(=O)Nc2ccc(N)c(-c3ccccc3O)c2)cc1,inactive
4,O=S(=O)(Nc1ccc(F)c(-c2c(O)ccc3c2OCO3)c1)c1ccc(F)cc1,inactive
5,Nc1ccc(NS(=O)(=O)c2ccccc2)cc1-c1c(O)ccc2ccccc12,inactive
6,N#Cc1cc(S(=O)(=O)Nc2cccc(-c3c(O)ccc4c3OCO4)c2)ccc1F,inactive
7,O=[N+]([O-])c1cccc(S(=O)(=O)Nc2ccc(O)c(-c3ccccc3O)c2)c1,inactive
8,Nc1ccccc1S(=O)(=O)Nc1ccc(O)c(-c2ccccc2O)c1,inactive
9,O=S(=O)(Nc1ccccc1-c1c(O)ccc2c1OCO2)c1cc(Cl)ccc1Cl,inactive
10,Nc1ccc(NS(=O)(=O)c2cc(Cl)ccc2Cl)cc1-c1ccccc1O,inactive
11,N#Cc1cc(S(=O)(=O)Nc2ccccc2-c2c(O)ccc3c2OCO3)ccc1F,inactive
12,Nc1cccc(S(=O)(=O)Nc2ccc(O)c(-c3ccccc3O)c2)c1,inactive
13,COc1ccc(S(=O)(=O)Nc2ccc(N)c(-c3ccccc3O)c2)cc1OC,inactive
14,COc1ccc(S(=O)(=O)Nc2ccc(O)c(-c3ccccc3O)c2)cc1OC,inactive
15,O=C(O)c1cccc(S(=O)(=O)Nc2ccc(F)c(-c3c(O)ccc4c3OCO4)c2)c1,inactive

# More lines, now with the values ahead:
row,Activity,Compound
1,inactive,COc1ccc2c(c1-c1cc(NS(=O)(=O)c3cccc(N)c3)ccc1N)OCO2
2,inactive,O=[N+]([O-])c1cccc(S(=O)(=O)Nc2ccc(F)c(-c3c(O)ccc4c3OCO4)c2)c1
3,inactive,COc1ccc(S(=O)(=O)Nc2ccc(N)c(-c3c(OC)ccc4c3OCO4)c2)cc1OC
4,inactive,COc1ccc2c(c1-c1cc(NS(=O)(=O)c3ccccc3N)ccc1N)OCO2
5,inactive,Nc1cccc(S(=O)(=O)Nc2ccc(F)c(-c3c(O)ccc4c3OCO4)c2)c1
6,inactive,Nc1ccccc1S(=O)(=O)Nc1ccc(F)c(-c2c(O)ccc3c2OCO3)c1
7,inactive,COc1ccc2c(c1-c1cc(NS(=O)(=O)c3ccc(C)cc3)ccc1N)OCO2
8,inactive,O=[N+]([O-])c1ccccc1S(=O)(=O)Nc1ccc(O)c(-c2ccccc2O)c1
9,inactive,O=[N+]([O-])c1ccccc1S(=O)(=O)Nc1ccc(F)c(-c2c(O)ccc3c2OCO3)c1
10,inactive,COc1ccc2c(c1-c1cc(NS(=O)(=O)c3cccc([N+](=O)[O-])c3)ccc1N)OCO2
11,inactive,COc1ccc2c(c1-c1cc(NS(=O)(=O)c3cc(Cl)ccc3Cl)ccc1N)OCO2
12,inactive,COc1ccc2c(c1-c1cc(NS(=O)(=O)c3ccccc3[N+](=O)[O-])ccc1N)OCO2

# Molecular target: T1, Heat shock protein HSP90
# Assay: Inhibition of Hsp90 in human SKBR3 cells assessed as Her2 degradation after 24 hrs by Western blot
# Format: cell-based
# Settings: sk-br-3
row,IC50 [µM],Compound
1,20,COc1ccc(O)c(O)c1-c1cc(NS(=O)(=O)c2cc(Cl)ccc2Cl)ccc1N

# Molecular target: T1, Heat shock protein HSP90
# Assay: Inhibition of Hsp90 in human SKBR3 cells assessed as interaction with Cy3b-conjugated geldanamycin by FP assay
# Format: cell-based
# Settings: sk-br-3
row,Compound,IC50 [µM]
1,N#Cc1cc(S(=O)(=O)Nc2ccc(F)c(-c3c(O)ccc4c3OCO4)c2)ccc1F,27
2,Nc1ccc(NS(=O)(=O)c2cc(Cl)ccc2Cl)cc1-c1c(O)ccc2ccccc12,9.4
3,Cc1ccc(S(=O)(=O)Nc2cccc(-c3c(O)ccc4c3OCO4)c2)cc1,31.3
4,COc1ccc(S(=O)(=O)Nc2ccc(O)c(-c3c(O)ccc4ccccc34)c2)c(OC)c1,2.5
5,O=S(=O)(Nc1ccc(O)c(-c2c(O)ccc3ccccc23)c1)c1ccccc1,4.5
6,O=S(=O)(Nc1cccc(-c2c(O)ccc3c2OCO3)c1)c1cc(Cl)ccc1Cl,14.5
7,N#Cc1ccccc1S(=O)(=O)Nc1ccc(O)c(-c2c(O)ccc3ccccc23)c1,4.5
8,O=S(=O)(Nc1ccc(O)c(-c2c(O)ccc3ccccc23)c1)c1ccc(O)cc1O,1.8
9,O=S(=O)(Nc1ccc(O)c(-c2ccccc2O)c1)c1cc(Cl)ccc1Cl,19.4
10,Nc1ccc(NS(=O)(=O)c2ccc(O)cc2O)cc1-c1c(O)ccc2ccccc12,9.5
11,COc1ccc(S(=O)(=O)Nc2ccc(N)c(-c3c(O)ccc4ccccc34)c2)c(OC)c1,25
12,O=S(=O)(Nc1ccc(O)c(-c2c(O)ccc3c2OCO3)c1)c1cc(Cl)ccc1Cl,1.7
13,O=S(=O)(Nc1cccc(-c2c(O)ccc3c2OCO3)c1)c1ccc(F)cc1,19.6
14,COc1ccc(O)c(O)c1-c1cc(NS(=O)(=O)c2cc(Cl)ccc2Cl)ccc1N,0.55
15,COc1cc(O)ccc1S(=O)(=O)Nc1ccc(O)c(-c2c(O)ccc3ccccc23)c1,1.3

# Continued, values first:
row,IC50 [µM],Compound
1,26,O=[N+]([O-])c1cc(S(=O)(=O)Nc2ccc(F)c(-c3c(O)ccc4c3OCO4)c2)ccc1Cl
2,28,Cc1ccc(S(=O)(=O)Nc2ccc(F)c(-c3c(O)ccc4c3OCO4)c2)cc1
